Laboratory results published in ChEMBL document CHEMBL1141402 (J Med Chem, 2007).
pEC50, pIC50, pKi: −log10 of the molar value. Calls of active or inactive are those of the source. Residues, ends and D or L forms follow the SMILES beside them.

Experiments:
[1] = target: Delta-type opioid receptor (Rattus norvegicus, UniProt P33533); assay: Displacement of [3H]DSLET from delta opioid receptor in rat brain membrane; format: cell membranes
Summary of the method: (§1)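 Rat brain membranes incubated for 2 h at 0 °C with [3H]DAMGO (0.72 nM; µ) or [3H]DSLET (0.78 nM; δ). IC50 read from log dose-displacement curves. […] Three to four determinations.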

[2] = target: T1, Delta-type opioid receptor (Homo sapiens, UniProt P41143); assay: Activity at delta opioid receptor assessed as increase in calcium level in CHO cells by aequorin luminescence based calcium assay; format: functional, cell-based
[3] = target: Mu-type opioid receptor (Rattus norvegicus, UniProt P33535); assay: Displacement of [3H]DAMGO from mu opioid receptor in rat brain membrane; format: cell membranes; summary of the method: as §1
[4] = target: Delta-type opioid receptor (Mus musculus) (UniProt P32300); assay: Antagonist activity at delta opioid receptor by inhibition of DPDPE-induced muscle contraction in isolated mouse vas deferens; format: functional, tissue-based
[5] = species on record: Mus musculus; assay: Antagonist effect on endomorphin-2-induced jumping in Swiss Albino mouse by hot plate method; format: functional, organism-based
Summary of the method: (§2)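 Mice dosed i.c.v. into the left lateral ventricle, drugs dissolved in 0.9% NaCl; test compound given against endomorphin-2 (3 µg/animal) or DAMGO. Placed on a 55 ± 0.5 °C hot plate 5 min after injection. Latencies to paw licking, rearing and jumping recorded with a 240 s cut-off and expressed as %MPE from control (saline) and test latencies. 10 mice per group; two-way ANOVA with Student-Newman-Keuls.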

[6] = species on record: Mus musculus; assay: Antagonist effect on DAMGO-induced jumping in Swiss Albino mouse by hot plate method; format: functional, organism-based; summary of the method: as §2
[7] = species on record: Mus musculus; assay: Antagonist effect on DAMGO-induced paw licking in Swiss Albino mouse by hot plate method; format: functional, organism-based; summary of the method: as §2
[8] = species on record: Mus musculus; assay: Antagonist effect on DAMGO-induced rearing in Swiss Albino mouse by hot plate method; format: functional, organism-based; summary of the method: as §2
[9] = species on record: Mus musculus; assay: Antagonist effect on endomorphin-2-induced rearing in Swiss Albino mouse by hot plate method; format: functional, organism-based; summary of the method: as §2
[10] = species on record: Mus musculus; assay: Antagonist effect on endomorphin-2-induced paw licking in Swiss Albino mouse by hot plate method; format: functional, organism-based; summary of the method: as §2
[11] = target: Mu-type opioid receptor (Cavia porcellus) (UniProt P97266); assay: Antagonist activity at mu opioid receptor by inhibition of TAPP-induced muscle contraction in guinea pig ileum; format: functional, tissue-based
[12] = species on record: Mus musculus; assay: Antinociceptive activity in Swiss Albino mouse assessed as effect on rearing by hot plate method at 10 ug; format: functional
Summary of the method: (§3)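 Mice given peptide i.c.v. in 0.9% NaCl, then put on a 55 ± 0.5 °C hot plate 5 min later. Latencies to paw licking, rearing and jumping recorded with a 240 s cut-off and converted to %MPE against saline control latencies. 10 mice per group; one-way ANOVA with Student-Newman-Keuls post hoc.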

[13] = target: Delta-type opioid receptor (Mus musculus, UniProt P32300); assay: (§4) Agonist activity at delta opioid receptor by inhibition of electrically evoked muscle contraction in isolated mouse vas deferens; format: functional, tissue-based
Summary of the method: (§5)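 Mouse vas deferens from adult male Swiss Webster mice (30-50 g), killed by cervical dislocation. Field stimulation used 1 ms pulse trains at 0.15 Hz. IC50 taken from the twitch-height reduction across doses.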

[14] = species on record: Mus musculus; assay: Antinociceptive activity in Swiss Albino mouse assessed as effect on paw licking by hot plate method at 10 ug; format: functional; summary of the method: as §3
[15] = species on record: Mus musculus; assay: Antinociceptive activity in Swiss Albino mouse assessed as effect on jumping by hot plate method at 10 ug; format: functional; summary of the method: as §3
[16] = target: Mu-type opioid receptor (Homo sapiens, UniProt P35372); assay: Activity at mu opioid receptor assessed as increase in calcium level in CHO cells by aequorin luminescence based calcium assay; format: functional, cell-based
[17] = target: Mu-type opioid receptor (Cavia porcellus, UniProt P97266); assay: Agonist activity at mu opioid receptor by inhibition of electrically evoked muscle contraction in guinea pig ileum; format: functional, tissue-based
[18] = target: Delta-type opioid receptor (Mus musculus) (UniProt P32300); assay: as §4; format: functional, tissue-based; summary of the method: as §5
[19] = target: Mu-type opioid receptor (Cavia porcellus) (UniProt P97266); assay: Agonist activity at mu opioid receptor by inhibition of TAPP-induced muscle contraction in guinea pig ileum at upto 10 uM; format: functional, tissue-based
Summary of the method: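 A 2-3 cm segment taken at least 10 cm from the ileocecal junction and mounted in a 20 mL bath of modified Krebs' buffer (NaCl 150, KCl 4.3, CaCl2 1.25, MgCl2 1.0, NaH2PO4 1.7, NaHCO3 25.0, glucose 11.0 mM). Buffer gassed with 95% O2/5% CO2 at 37 °C. Stimulated at 10 pulses/min, 4 ms each, with force-transducer recording. IC50 obtained by regression of the concentration-response curve.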

[20] = target: T1, Delta-type opioid receptor; assay: Antagonist activity against delta opioid receptor assessed as effect on deltorphin-2-induced calcium response in CHO cells by aequorin luminescence based calcium assay; format: functional, cell-based; conditions: read-out: pA2 (converted)
Summary of the method: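 CHO cells expressing DOR and aequorin. Compounds in BSA medium, then 25 000 cells injected per well. Luminescence recorded for 30 s, cells lysed with 0.3% Triton X-100 and read for a further 15 s. Signal given as fractional luminescence (agonist peak over agonist plus lysis total), from concentration-response curves. Three independent experiments, each in duplicate.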

Chain of Delta-type opioid receptor (Mus musculus) (P32300 whole entry): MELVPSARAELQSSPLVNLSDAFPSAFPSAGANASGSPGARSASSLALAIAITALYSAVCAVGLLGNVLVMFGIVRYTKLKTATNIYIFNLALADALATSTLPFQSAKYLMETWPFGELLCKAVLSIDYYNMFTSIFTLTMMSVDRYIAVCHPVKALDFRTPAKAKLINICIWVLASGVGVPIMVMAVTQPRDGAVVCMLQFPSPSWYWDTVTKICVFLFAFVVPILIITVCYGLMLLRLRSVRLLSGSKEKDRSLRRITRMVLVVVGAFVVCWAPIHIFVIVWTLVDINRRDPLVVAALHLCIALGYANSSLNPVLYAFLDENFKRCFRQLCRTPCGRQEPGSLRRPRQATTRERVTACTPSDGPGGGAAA
T1 sequence (P41143 whole entry): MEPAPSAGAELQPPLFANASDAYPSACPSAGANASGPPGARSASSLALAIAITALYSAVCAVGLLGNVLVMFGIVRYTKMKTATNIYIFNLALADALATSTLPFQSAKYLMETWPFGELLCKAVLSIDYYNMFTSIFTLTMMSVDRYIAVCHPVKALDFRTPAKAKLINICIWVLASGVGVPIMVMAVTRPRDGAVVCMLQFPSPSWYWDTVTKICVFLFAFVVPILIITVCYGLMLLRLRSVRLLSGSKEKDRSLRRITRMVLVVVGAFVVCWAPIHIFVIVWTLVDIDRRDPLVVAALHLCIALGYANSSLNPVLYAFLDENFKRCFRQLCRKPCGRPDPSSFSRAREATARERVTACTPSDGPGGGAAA
Chain of Mu-type opioid receptor (Cavia porcellus, UniProt P97266) (P97266 whole entry): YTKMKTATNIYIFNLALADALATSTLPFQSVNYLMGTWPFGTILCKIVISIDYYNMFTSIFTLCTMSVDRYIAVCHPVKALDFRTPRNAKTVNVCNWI
Chain of Mu-type opioid receptor (Cavia porcellus) (P97266 whole entry): as above
Chain of Mu-type opioid receptor (Rattus norvegicus, UniProt P33535) (P33535 whole entry): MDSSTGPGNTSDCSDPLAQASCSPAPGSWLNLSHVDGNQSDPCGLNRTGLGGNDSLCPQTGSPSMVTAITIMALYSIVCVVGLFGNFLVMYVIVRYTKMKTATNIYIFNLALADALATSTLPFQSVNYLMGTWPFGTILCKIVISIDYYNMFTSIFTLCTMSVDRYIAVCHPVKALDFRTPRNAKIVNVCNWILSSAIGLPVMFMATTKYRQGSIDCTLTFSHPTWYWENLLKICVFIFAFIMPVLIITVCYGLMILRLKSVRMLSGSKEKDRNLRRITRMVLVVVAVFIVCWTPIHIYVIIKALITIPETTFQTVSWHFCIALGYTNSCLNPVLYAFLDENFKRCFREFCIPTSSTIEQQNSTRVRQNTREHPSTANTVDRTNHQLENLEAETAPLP
Chain of Mu-type opioid receptor (Homo sapiens, UniProt P35372) (P35372 whole entry): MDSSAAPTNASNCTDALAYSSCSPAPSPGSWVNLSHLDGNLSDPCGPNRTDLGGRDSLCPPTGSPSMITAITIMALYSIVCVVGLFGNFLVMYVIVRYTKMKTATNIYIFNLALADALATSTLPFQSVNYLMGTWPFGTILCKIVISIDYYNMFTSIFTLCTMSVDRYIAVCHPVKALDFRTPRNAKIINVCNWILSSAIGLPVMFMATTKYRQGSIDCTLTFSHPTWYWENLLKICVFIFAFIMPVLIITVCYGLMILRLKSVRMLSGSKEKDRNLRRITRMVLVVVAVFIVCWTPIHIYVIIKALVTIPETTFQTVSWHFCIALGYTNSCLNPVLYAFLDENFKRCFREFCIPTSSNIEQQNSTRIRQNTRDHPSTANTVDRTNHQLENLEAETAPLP
Chain of Delta-type opioid receptor (Rattus norvegicus, UniProt P33533) (P33533 whole entry): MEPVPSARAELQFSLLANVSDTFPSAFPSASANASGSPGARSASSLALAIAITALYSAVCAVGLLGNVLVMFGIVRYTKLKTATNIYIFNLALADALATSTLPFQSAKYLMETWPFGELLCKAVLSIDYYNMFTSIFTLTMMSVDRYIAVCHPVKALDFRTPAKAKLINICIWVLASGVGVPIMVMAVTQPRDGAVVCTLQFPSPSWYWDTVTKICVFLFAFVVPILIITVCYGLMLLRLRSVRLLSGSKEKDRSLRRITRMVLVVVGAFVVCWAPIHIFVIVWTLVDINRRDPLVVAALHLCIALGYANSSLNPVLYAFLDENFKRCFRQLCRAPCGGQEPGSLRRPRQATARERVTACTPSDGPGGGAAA
Chain of Delta-type opioid receptor (Mus musculus, UniProt P32300) (P32300 whole entry): as the sequence (P32300 whole entry) above

Molecule `Cc1cc(O)cc(C)c1C[C@H](N)C(=O)N1CCC[C@H]1C(=O)N[C@@H](Cc1ccccc1)C(=O)N[C@H](Cc1cccc2ccccc12)C(N)=O` [listing 1 of 2 here] has a pKi [1] of 7.57, a pEC50 [2] of 8.45 and a pKi [3] of 8.91.
Molecule `Cc1cc(C[C@H](N)C(=O)N2CCC[C@H]2C(=O)N[C@@H](Cc2c[nH]c3ccccc23)C(=O)N[C@H](Cc2cccc3ccccc23)C(N)=O)cc(C)c1O` has a Ke [4] of 62.4 nM.
In the case of `Cc1cc(C[C@H](N)C(=O)N2CCC[C@H]2C(=O)N[C@@H](Cc2ccccc2)C(=O)N[C@H](Cc2cccc3ccccc23)C(N)=O)cc(C)c1O`, the Activity [5] was “Dose-dependent effect”, the Activity [6] was “Dose-dependent effect” and the Activity [7] was “Dose-dependent effect”. The Ke [4] was 227 nM, the Activity [8] was “Dose-dependent effect” and the Activity [9] was “Dose-dependent effect”. For the same molecule, the Activity [10] was “Dose-dependent effect” and the Ke [11] was 14.9 nM.
`NC(=O)[C@@H](Cc1cccc2ccccc12)NC(=O)[C@H](Cc1ccccc1)NC(=O)[C@@H]1CCCN1C(=O)[C@@H](N)Cc1ccc(O)cc1` showed an Activity [12] of 0.31%, a pIC50 [13] of under 5.00 and a pEC50 [2] of under 6.00. It also gave an Activity [14] of 0%, a Ke [11] of 1250 nM and an Activity [15] of 0.8%.
In the case of `Cc1cc(O)cc(C)c1C[C@H](N)C(=O)N1CCC[C@H]1C(=O)N[C@@H](Cc1c[nH]c2ccccc12)C(=O)N[C@H](Cc1ccc2ccccc2c1)C(N)=O` (HELM PEPTIDE1{[Cc1cc(O)cc(C)c1C[C@H](N)C(=O)[*:2]].P.W.[O=C([C@@H](Cc1ccc2ccccc2c1)N[*:1])[*:2]].[am]}$$$$V2.0) [listing 1 of 2 here], the pEC50 [2] was 7.53 and the pKi [3] was 8.62.
Work on `NC(=O)[C@@H](Cc1ccc2ccccc2c1)NC(=O)[C@H](Cc1c[nH]c2ccccc12)NC(=O)[C@@H]1CCCN1C(=O)[C@@H](N)Cc1ccc(O)cc1` yielded a pEC50 [16] of 6.61, a pIC50 [17] of 5.46 and an IC30 [18] of 4180 nM. The Activity ([18]; filed as partial agonist) was “Partial agonist” and the pEC50 [2] was under 6.00.
For `Cc1cc(O)cc(C)c1C[C@H](N)C(=O)N1CCC[C@H]1C(=O)N[C@@H](Cc1c[nH]c2ccccc12)C(=O)N[C@H](Cc1ccc2ccccc2c1)C(N)=O` (HELM PEPTIDE1{[Cc1cc(O)cc(C)c1C[C@H](N)C(=O)[*:2]].P.W.[O=C([C@@H](Cc1ccc2ccccc2c1)N[*:1])[*:2]].[am]}$$$$V2.0) [listing 2 of 2 here], the Activity [12] was 0.49%, the Activity [14] was 0.17% and the Activity [15] was 0.58%.
In the case of `NC(=O)[C@@H](Cc1ccc2ccccc2c1)NC(=O)[C@H](Cc1ccccc1)NC(=O)[C@@H]1CCCN1C(=O)[C@@H](N)Cc1ccc(O)cc1` (HELM PEPTIDE1{Y.P.F.[O=C([C@@H](Cc1ccc2ccccc2c1)N[*:1])[*:2]].[am]}$$$$V2.0), the Activity [12] was 0.09%, the Activity [18] was “inactive” and the pEC50 [2] was under 6.00. The Activity [14] was 0.13%, the Ke [11] was 1260 nM and the Activity [15] was 2.5%.
For `Cc1cc(O)cc(C)c1C[C@H](N)C(=O)N1CCC[C@H]1C(=O)N[C@@H](Cc1ccccc1)C(=O)N[C@H](Cc1ccc2ccccc2c1)C(N)=O` (HELM PEPTIDE1{[Cc1cc(O)cc(C)c1C[C@H](N)C(=O)[*:2]].P.F.[O=C([C@@H](Cc1ccc2ccccc2c1)N[*:1])[*:2]].[am]}$$$$V2.0), the Activity [5] was “Dose-dependent effect”, the Activity [12] was 0.18% and the Activity [6] was “Dose-dependent effect”. The Activity [19] was “inactive”, the Activity [7] was “Dose-dependent effect” and the pEC50 [2] was 7.81. For the same molecule, the Ke [4] was 250 nM, the Activity [8] was “Dose-dependent effect” and the Activity [9] was “Dose-dependent effect”. The Activity [10] was “Dose-dependent effect”, the Activity [14] was 0.09% and the Ke [11] was 5.86 nM. The pKi [3] was 8.82 and the Activity [15] was 1.54%.
For `NC(=O)[C@H](Cc1ccccc1)NC(=O)[C@H](Cc1c[nH]c2ccccc12)NC(=O)[C@@H]1CCCN1C(=O)[C@@H](N)Cc1ccc(O)cc1` [ENDOMORPHIN-1], the Activity [12] was 12%, the Activity [14] was 5.99% and the Activity [15] was 40.8%.
Work on `Cc1cc(O)cc(C)c1C[C@H](N)C(=O)N1CCC[C@H]1C(=O)N[C@@H](Cc1ccccc1)C(=O)N[C@H](Cc1cccc2ccccc12)C(N)=O` [listing 2 of 2 here] yielded an Activity [12] of 1.06%, an Activity [14] of 0.13% and an Activity [15] of 2.73%.
`Cc1cc(O)cc(C)c1C[C@H](N)C(=O)N1CCC[C@H]1C(=O)N[C@@H](Cc1c[nH]c2ccccc12)C(=O)N[C@H](Cc1cccc2ccccc12)C(N)=O` [listing 1 of 2 here] was tested, and the pEC50 [16] was 8.94, the Kb [20] was 2.57 nM and the pIC50 [17] was 7.80.
With `Cc1cc(O)cc(C)c1C[C@H](N)C(=O)N1CCC[C@H]1C(=O)N[C@@H](Cc1c[nH]c2ccccc12)C(=O)N[C@H](Cc1cccc2ccccc12)C(N)=O` [listing 2 of 2 here] the Activity [12] was 10.6%, the Activity [14] was 5.35% and the Activity [15] was 23.2%.
For `NC(=O)[C@@H](Cc1cccc2ccccc12)NC(=O)[C@H](Cc1c[nH]c2ccccc12)NC(=O)[C@@H]1CCCN1C(=O)[C@@H](N)Cc1ccc(O)cc1`, the pEC50 [16] was 7.09, the pIC50 [17] was 5.38 and the Activity ([18]; filed as partial agonist) was “Partial agonist”. For the same molecule, the pEC50 [2] was under 6.00.
With `Cc1cc(C[C@H](N)C(=O)N2CCC[C@H]2C(=O)N[C@@H](Cc2c[nH]c3ccccc23)C(=O)N[C@H](Cc2ccc3ccccc3c2)C(N)=O)cc(C)c1O` the Activity [5] was “Dose-dependent effect”, the Activity [6] was “Dose-dependent effect” and the Activity [19] was “inactive”. For the same molecule, the Activity [7] was “Dose-dependent effect”, the Activity ([18]; filed as partial agonist) was “Partial agonist” and the Activity [8] was “Dose-dependent effect”. For the same molecule, the Activity [9] was “Dose-dependent effect”, the Activity [10] was “Dose-dependent effect” and the Ke [11] was 8.27 nM.
